The values that follow come from publication PMC5814953 (Nucleic Acids Research, 2017).

Broadly, the Kd is the equilibrium constant for the complex coming apart.

Assay [1] has as its system Sim3-FLAG. In words: Biotinylated peptide pull-down of Sim3-FLAG from yeast cell extract, immunoblot. It counts as binding, Schizosaccharomyces pombe.
Assay [2] in a line: 2D 1H ROESY NMR of NTD peptide in the absence of isomerase. It counts as physicochemical. Conditions: pH 6.5, 25°C. In short, it runs like this: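 Synthetic NTD peptide at 2 mM in 20 mM phosphate buffer (90% H2O/10% D2O), pH 6.5, run at 25°C. No isomerase was added; the paired runs contained 0.03 mM bacterially produced Ani1 or Ani2.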
Assay [3] relates to Ani1. In words: 2D 1H ROESY NMR, cis-trans isomerization of NTD peptide by Ani1. It counts as biochemical, Schizosaccharomyces pombe.
The test system of assay [4] is Ani2. Description: 2D 1H ROESY NMR, cis-trans isomerization of NTD peptide by Ani2. The assay is classed as biochemical, Schizosaccharomyces pombe.
Assay [5] deals with T1, Sim3-His, bacterially purified recombinant Sim3 protein (S. pombe, UniProt Q9USQ4 1-396).
T1 sequence (looked up): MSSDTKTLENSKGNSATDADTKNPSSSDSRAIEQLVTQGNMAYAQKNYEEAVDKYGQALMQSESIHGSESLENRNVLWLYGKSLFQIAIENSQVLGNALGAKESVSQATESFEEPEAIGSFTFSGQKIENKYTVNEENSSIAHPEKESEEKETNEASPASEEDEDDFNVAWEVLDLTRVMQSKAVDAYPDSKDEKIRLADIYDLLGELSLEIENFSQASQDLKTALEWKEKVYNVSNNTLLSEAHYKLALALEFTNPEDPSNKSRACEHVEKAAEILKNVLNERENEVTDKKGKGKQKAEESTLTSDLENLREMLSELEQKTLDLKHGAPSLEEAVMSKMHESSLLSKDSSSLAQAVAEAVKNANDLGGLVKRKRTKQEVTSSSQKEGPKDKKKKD
In words: ITC. For orientation: Isothermal titration calorimetry measures the heat released or taken up as one component is titrated into another.

Ends that are not written are not given here. Peptide text beside a SMILES is read from it. * marks the point of attachment. Biotin = O=C1N[C@H]2[C@H](CS[C@H]2CCCCC(=O)*)N1

With `CC[C@H](C)[C@H](NC(=O)[C@@H]1CCCN1C(=O)[C@H](CC(=O)O)NC(=O)CNC(=O)[C@@H]1CCCN1C(=O)[C@H](CCC(=O)O)NC(=O)[C@H](C)NC(=O)[C@H](CCSC)NC(=O)[C@H](CC(C)C)NC(=O)[C@H](CO)NC(=O)[C@H](CCCCN)NC(=O)[C@H](CCCCN)NC(=O)[C@H](C)NC(=O)[C@@H](N)CCSC)C(=O)N1CCC[C@H]1C(=O)N[C@@H](CCCNC(=N)N)C(=O)N1CCC[C@H]1C(=O)N[C@@H](CCCNC(=N)N)C(=O)N[C@@H](CCCCN)C(=O)N[C@@H](CCCCN)C(=O)N[C@@H](CCCNC(=N)N)C(=O)N[C@@H](Cc1ccc(O)cc1)C(=O)N[C@@H](CCCNC(=N)N)C(=O)N1CCC[C@H]1C(=O)NCC(=O)N[C@H](C(=O)N[C@H](C(=O)N[C@@H](C)C(=O)N[C@@H](CC(C)C)C(=O)N[C@@H](CCCNC(=N)N)C(=O)N[C@@H](CCCCNC(=O)CCCC[C@@H]1SC[C@@H]2NC(=O)N[C@@H]21)C(=O)O)[C@@H](C)O)[C@@H](C)O` [WT SpCENP-A NTD] (H-MAKKSLMAEPGDPIPRPRKKRYRPGTTALRK(Biotin)-OH; N-terminus and C-terminus assumed), the “reduction of Sim3-FLAG interaction” value in assay [1] (WT peptide, absence of both ani1 and ani2, vs WT cells (1–0.57)) is on record as ~43%. The “effect of single null mutation of ani1 or ani2 on Sim3-FLAG binding (in words)” value in assay [1] (Δani1 or Δani2 single mutant cell extract, Figure 6B bottom gel) is listed as “did not grossly affect the binding”.

For the molecule SLMAEPGDPIPRPR, the cis-trans exchange cross-peaks entry is “no cross-peaks were observed” in assay [2] (absence of Ani1 or Ani2, 2 mM peptide, 20 mM phosphate); “two prominent and reproducible exchange cross-peaks corresponding to Ile14 and Arg16” in assay [3] (presence of 0.03 mM Ani1, 2 mM peptide, 20 mM phosphate (90% H2O + 10% D2O, pH 6.5), 25°C); “two prominent and reproducible exchange cross-peaks corresponding to Ile14 and Arg16” in assay [4] (presence of 0.03 mM Ani2, 2 mM peptide, 20 mM phosphate (90% H2O + 10% D2O, pH 6.5), 25°C). Further, the “speed of the cis- and trans-conformational switch” value in assay [2] (absence of Ani1 or Ani2, too slow to be detected under the NMR time scale, 2 mM peptide) was < 0.1 s⁻¹. The “cross peaks corresponding to P10 or P13” value in assay [3] (presence of Ani1, 2 mM peptide, pH 6.5, 25°C) is “No cross peaks were found corresponding to P10 or P13”; in assay [4] (presence of Ani2, 2 mM peptide, pH 6.5, 25°C), “No cross peaks were found corresponding to P10 or P13”.

For MAKKSLMAEAGDAIARARKK (peptide, UniProt Q9Y812 1-20, looked up, also: biotinylated, position not given here) [SpCENP-A NTD 4PA peptide (quadruple P-to-A mutations of the GRANT prolines), biotinylated], in assay [5], the Kd turned out to be 4.5 µM.
